Test results as given in ChEMBL document CHEMBL4732218, “Synthesis and biological evaluation of benzhydryl-based antiplasmodial agents possessing Plasmodium falciparum chloroquine resistance transporter (PfCRT) inhibitory activity” (Eur J Med Chem, 2021).
Blank lines part the entries; values can stand above or below the compound they belong to. Calls of active or inactive are those of the source. The rule behind the calls is not given here.

Legend:
[1] = test system: Plasmodium falciparum; experiment: Antimalarial activity against Plasmodium falciparum D10 by parasite lactate dehydrogenase assay; format: functional, organism-based
[2] = test system: Plasmodium falciparum; experiment: Antimalarial activity against Plasmodium falciparum W2 by parasite lactate dehydrogenase assay; format: functional, organism-based
[3] = molecular target: T1, Chloroquine resistance transporter (Plasmodium falciparum) (UniProt Q9N623); experiment: Inhibition of Plasmodium falciparum Dd2 CRT expressed in Xenopus laevis oocyte assessed as inhibition of [3H]-CQ transport at 100 uM incubated for 1.5 hrs by microbeta scintillation counting method; format: cell-based
T1 sequence (whole entry): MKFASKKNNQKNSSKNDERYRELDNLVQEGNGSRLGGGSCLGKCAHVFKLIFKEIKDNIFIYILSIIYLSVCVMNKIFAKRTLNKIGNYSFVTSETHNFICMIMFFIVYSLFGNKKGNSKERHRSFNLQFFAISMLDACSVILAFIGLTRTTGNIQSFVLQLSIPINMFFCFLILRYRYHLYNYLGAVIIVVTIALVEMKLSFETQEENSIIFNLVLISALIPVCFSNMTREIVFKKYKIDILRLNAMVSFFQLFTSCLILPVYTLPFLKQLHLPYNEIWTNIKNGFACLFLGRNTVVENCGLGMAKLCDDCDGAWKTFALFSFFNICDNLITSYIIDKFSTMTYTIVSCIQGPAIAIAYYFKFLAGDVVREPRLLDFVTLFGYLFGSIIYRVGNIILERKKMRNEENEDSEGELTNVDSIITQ
Summary of the method: (§1)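 Xenopus oocytes expressing PfCRT Dd2 and non-expressing oocytes, stored at 16–18 °C in OR2+ buffer (pH 7.8), assayed 3-4 days post-injection. [3H]CQ (0.25 µM) influx measured over 1.5 h at 27.5 °C in pH 5.5 medium (96 mM NaCl, 10 mM MES/Tris) with 15 µM unlabeled CQ, scintillation counting. PfCRT-mediated transport = uptake in expressing minus non-expressing oocytes.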

[4] = molecular target: T2, Chloroquine resistance transporter (Plasmodium falciparum, UniProt Q9N623); experiment: Inhibition of Plasmodium falciparum Dd2 CRT expressed in Xenopus laevis oocyte assessed as inhibition of [3H]-CQ transport incubated for 1.5 hrs by microbeta scintillation counting method; format: cell-based; summary of the method: as §1
T2 sequence (Q9N623 whole entry): T1 sequence (whole entry)

[5] = Cytotoxicity against mouse NIH/3T3 cells assessed as reduction in cell viability incubated for 24 hrs by neutral red dye uptake assay; format: cell-based, NIH3T3
Summary of the method: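 NIH3T3 cells, 5 × 10^4/well, cultured 24 h at 37 °C, 5% CO2, then exposed 24 h to compounds in DMSO at 8–160 µM; medium alone as negative control. Viability by Neutral Red uptake (3 h at 37 °C), dye extracted in acetic acid/ethanol, absorbance 540 nm. Three experiments, six replicates per concentration.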

[6] = test system: Plasmodium berghei; experiment: (§2) Antimalarial activity against liver stage Plasmodium berghei PbmCherryhsp70 sporozoites infected in human HepG2 cells assessed as reduction in parasite number at 8 uM incubated for 24 hrs followed by removal of media and supplemented with fresh media and further incubated for 24 hrs by phase contrast microscopic analysis relative to control; format: functional
Summary of the method: (§3)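 HepG2 cells (60000/well, seeded day before) infected 2 h with 20'000 PbmCherry_hsp70 sporozoites from An. stephensi salivary glands, then detached, pooled and treated from 2 hpi at graded concentrations with DMSO control. Medium changed 24 hpi; fixed 4% PFA at 48 hpi. Parasite number and size from mCherry signal by automated microscopy; 6 replicates; host growth checked by phase contrast; one-way ANOVA with Dunnett.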

[7] = test system: Plasmodium berghei; experiment: as §2, with “size” for “number”, “2” for “8”, “analysis” for “analysis relative to control”; format: functional, organism-based; summary of the method: as §3
[8] = test system: Plasmodium berghei; experiment: Antimalarial activity against in Plasmodium berghei ANKA strain GFP-con infected in Balb/c mouse assessed as blocked of transmission activity to Anopheles stephensi by measuring reduction in […] in mosquito at 10 micromol/kg, ip treated first dose 3 days post infection and female mosquitos feed blood meal on day 4 after 1.5 hrs of dosing by direct exposure and measured on day 8 by fluorescence microscopic analysis (reference value: 357); format: functional; settings: dose 10 µmol/kg; time 3 day
Summary of the method: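 P. berghei ANKA GFP-con, i.p. 10^7 infected RBC into 8–10-week BALB/c mice; on day 3 mice with ~5% parasitemia and gametocytes randomised, 3 per group. Dosed i.p. 10 µmol/kg on afternoon of day 3 and again day 4, 1.5 h before 1 h feed by ~150 female An. stephensi. Day 8: fluorescent midgut oocysts counted in 20–30 mosquitoes; triplicate cages; PBS control; two-tailed t-test.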

Structure (SMILES): Clc1ccc(C(Nc2ccnc3cc(Cl)ccc23)c2ccc(CCN3CCCC3)cc2)cc1 (centres undefined)
- IC50 [1]: 19 nM
- IC50 [2]: 27 nM
- inhibition [3]: inactive

Structure (SMILES): Clc1cccc(C(Nc2ccnc3cc(Cl)ccc23)c2ccc(CCN3CCCC3)cc2)c1 (centres undefined)
- IC50 [1]: 23 nM
- IC50 [2]: 22 nM
- inhibition [3]: inactive

Structure (SMILES): COc1cc(NC(c2ccc(CN3CCNCC3)cc2)c2cccc(Cl)c2)n2nc(C)nc2n1 (centres undefined)
- IC50 [1]: 3700 nM
- IC50 [2]: 920 nM
- inhibition [3]: 98%
- IC50 [4]: 12.5 µM
- CC50 at 24 h [5]: < 3.5 µM

- IC50 [1]: 5700 nM
- IC50 [2]: 4400 nM
Structure (SMILES): COc1cc(NC(C)CCCN)c2ncccc2c1 (centres undefined) [PRIMAQUINE]
- inhibition at 8 µM [6]: 50%
- inhibition [7]: Active

Structure (SMILES): COc1cc(NC(c2ccc(CN3CCNCC3)cc2)c2cccc(Cl)c2)c2ncccc2c1 (centres undefined)
- IC50 [1]: 2800 nM
- IC50 [2]: 2300 nM
- inhibition [3]: 65%
- IC50 [4]: 64 µM
- CC50 at 24 h [5]: 19 µM
- Activity [8]: 454

Structure (SMILES): Clc1ccc(C(Nc2ccnc3cc(Cl)ccc23)c2ccc(CN3CCCCC3)cc2)cc1 (centres undefined)
- IC50 [1]: 65 nM
- IC50 [2]: 69 nM
- inhibition [3]: inactive

Structure (SMILES): Clc1cccc(C(Nc2ccnc3cc(Cl)ccc23)c2ccc(CN3CCCCC3)cc2)c1 (centres undefined)
- IC50 [1]: 84 nM
- IC50 [2]: 88 nM
- inhibition [3]: inactive

Structure (SMILES): OC(c1ccc(Cl)cc1)c1ccc(CCN2CCCC2)cc1 (centres undefined)
- IC50 [1]: > 15000 nM
- IC50 [2]: > 15000 nM
- inhibition [3]: 22%

Structure (SMILES): Clc1ccc(C(Nc2ccnc3cc(Cl)ccc23)c2ccc(CN3CCN(Cc4ccc(C(Nc5ccnc6cc(Cl)ccc56)c5cccc(Cl)c5)cc4)CC3)cc2)cc1 (centres undefined)
- IC50 [1]: 595 nM
- IC50 [2]: 460 nM
- inhibition [3]: Active
- IC50 [4]: 15.6 µM

Structure (SMILES): COc1cccc(C(Nc2ccnc3cc(Cl)ccc23)c2ccc(CN3CCNCC3)cc2)c1 (centres undefined)
- IC50 [1]: 40 nM
- IC50 [2]: 75 nM
- inhibition [3]: Active

Structure (SMILES): Clc1ccc2c(NC(c3ccc(CN4CCNCC4)cc3)c3cccc(OCCOc4cccc(C(Nc5ccnc6cc(Cl)ccc56)c5ccc(CN6CCNCC6)cc5)c4)c3)ccnc2c1 (centres undefined)
- inhibition [3]: Active

Structure (SMILES): COc1cc(NC(c2ccc(CN3CCCC3)cc2)c2cccc(Cl)c2)c2ncccc2c1 (centres undefined)
- IC50 [1]: 4500 nM
- IC50 [2]: 3700 nM
- inhibition [3]: 65%
- IC50 [4]: 55 µM
- CC50 at 24 h [5]: 28 µM
- Activity [8]: 491

Structure (SMILES): O=C(c1ccc(Cl)cc1)c1ccc(CN2CCNCC2)cc1
- IC50 [1]: > 15000 nM
- IC50 [2]: 8600 nM
- inhibition [3]: 22%

Structure (SMILES): OC(c1ccc(Cl)cc1)c1ccc(CN2CCNCC2)cc1 (centres undefined)
- IC50 [1]: > 15000 nM
- IC50 [2]: 11000 nM
- inhibition [3]: 22%

Structure (SMILES): Oc1cccc(C(Nc2ccnc3cc(Cl)ccc23)c2ccc(CN3CCNCC3)cc2)c1 (centres undefined)
- IC50 [1]: 179 nM
- IC50 [2]: 475 nM
- inhibition [3]: inactive

Structure (SMILES): OC(c1ccc(Cl)cc1)(c1ccc(CN2CCNCC2)cc1)c1ccnc2cc(Cl)ccc12 (centres undefined)
- IC50 [1]: 2000 nM
- IC50 [2]: 2000 nM
- inhibition [3]: inactive

Structure (SMILES): Clc1ccc(C(c2ccc(CN3CCNCC3)cc2)c2ccnc3cc(Cl)ccc23)cc1 (centres undefined)
- IC50 [1]: 3700 nM
- IC50 [2]: 2700 nM
- inhibition [3]: inactive
